IDH1 mut inh: IDH1 R132H (human) inhibition. AID 624101. inhibition, % at 10 µM. O75874. IDH1 R132H reductase, diaphorase/resazurin fluorescence, 60 min. 0.18% of 70,000 active; in the data active = inhibition above about 34%; inconclusive = no clear call, values can overlap the other calls; inactive = below about 11%
KDM4C inh: inhibitors of human demethylase GASC-1 KDM4C. Q9H3R0. GST-KDM4C 2-372, H3K9me3 peptide, LANCE TR-FRET. inhibition, % at 12.5 µM. 0.15% of 96,000 active. AID 720574;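 active = mean replicate inhibition above about 25%, with at least 55% of replicates also reaching it, limit read from the data, passing the limit was not always enough; inconclusive = only one of those two conditions met; inactive = neither condition met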
Target sequence (Q9H3R0 2-372 limits assumed): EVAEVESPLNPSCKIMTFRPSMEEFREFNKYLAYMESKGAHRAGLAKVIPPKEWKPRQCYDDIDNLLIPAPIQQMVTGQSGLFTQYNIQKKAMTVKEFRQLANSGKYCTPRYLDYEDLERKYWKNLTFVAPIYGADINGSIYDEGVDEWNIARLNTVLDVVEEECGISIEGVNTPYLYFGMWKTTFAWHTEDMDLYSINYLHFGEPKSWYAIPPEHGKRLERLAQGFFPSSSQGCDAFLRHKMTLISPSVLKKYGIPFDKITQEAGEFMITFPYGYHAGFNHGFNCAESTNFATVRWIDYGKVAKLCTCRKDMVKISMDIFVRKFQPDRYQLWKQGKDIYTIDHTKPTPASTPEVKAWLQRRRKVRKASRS
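Test system: N-terminal GST-fused human GASC-1 (KDM4C) fragment, residues 2-372; quantity: GASC-1 enzyme at 10 nM final in reaction; dosing: single dose; schedule: 30 min demethylation and 1 h detection at room temperature; signal: LANCE TR-FRET, excitation 340 nm, emissions 618 and 671 nm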
T cruzi growth-1: blocks T. cruzi growth in NIH3T3 culture | T. cruzi beta-gal in NIH3T3, GalScreen luminescence, 90 h | inhibition, % at 8.34 µM | 5.9% of 77,000 active;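 active = mean inhibition above about 93%, with at least 55% of replicates each passing it, limit read from the data, passing the limit was not always enough; inconclusive = only one of those two conditions holds; inactive = neither condition holds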
T cruzi growth-2: inhibitors of T. cruzi proliferation. inhibition, % at 8.35 µM. shares compounds with T cruzi growth-1. AID 651739. T. cruzi beta-gal in NIH3T3, GalScreen luminescence, 90 h. 72% of 5,600 active;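 active = mean replicate inhibition above about 95% and at least 55% of replicates individually reaching it, limit read from the data; inconclusive = only one of the two criteria is met; inactive = neither criterion is met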
T cruzi growth-3: Trypanosoma cruzi proliferation inhibition; shares compounds with T cruzi growth-1; T. cruzi beta-gal in NIH3T3, GalScreen luminescence, 90 h; inhibition, % at 2.09 µM; 21% of 5,600 active; AID 651740;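 active = mean inhibition above about 95%, with at least 55% of replicates also reaching it, limit read from the data; inconclusive = meets just one of the two conditions; inactive = meets neither condition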
NIH3T3 tox: NIH/3T3 (mouse) viability loss. AID 651742. cytotoxicity (signal decrease), % at 8.35 µM. 14% of 5,600 active. NIH/3T3 viability, CellTiter-Glo ATP luminescence, 90 h. shares compounds with T cruzi growth-1;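 active = mean signal decrease across replicates above about 35% based on untreated-well scatter, with enough replicates individually passing, limit read from the data; inconclusive = no rule stated though some were filed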
NIH3T3 tox 2: kills mouse NIH/3T3 fibroblasts; shares compounds with T cruzi growth-1; inhibition, % at 24.9 µM; NIH/3T3 viability, CellTiter-Glo ATP luminescence, 90 h; 56% of 5,600 active; AID 651744;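 active = mean loss of cell viability signal at or above a set limit, and enough replicates individually reaching it; inconclusive = meets only the mean limit or only the replicate share; inactive = meets neither condition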
Hits are given with their value; i = inactive; ? = inconclusive; nt = not tested or not shown. The full list was thinned out, with hits kept by preference.

SMILES | IDH1 mut inh | KDM4C inh | T cruzi growth-1 | T cruzi growth-2 | T cruzi growth-3 | NIH3T3 tox | NIH3T3 tox 2
CCOC(=O)c1c(NC(=O)C(C)n2nc([N+](=O)[O-])c(Br)c2C)sc2c1CCC2 (stereo unspecified) | i | nt | nt | nt | nt | nt | nt
C[C@@H]1CN([C@H](C)CO)S(=O)(=O)c2ccc(-c3ccccc3)cc2O[C@H]1CN(C)Cc1cccc(F)c1 | nt | i | 118 | 101 | 104 | 117 | 103
CCCNC(=O)N1[C@@H](C#N)[C@@H](c2ccc(-c3cccc(OC)c3)cc2)[C@@H]1CO | nt | i | 98 | 99 | i | i | 51
Cc1ccccc1S(=O)(=O)N1CC[C@@H]2[C@@H](CO)Nc3ccc(-c4ccccc4F)cc3[C@@H]21 | nt | i | 119 | 102 | i | 39 | 104
N#Cc1cccc(-c2ccc3c(c2)[C@H]2[C@H](CCN2S(=O)(=O)c2ccccc2F)[C@@H](CO)N3)c1 | nt | i | 107 | ? | i | i | 55
COCC#Cc1ccc([C@@H]2[C@H](CO)N3CCCCN(Cc4cccnc4)C[C@@H]23)cc1 | nt | i | i | nt | nt | nt | nt
Cc1ccc(-c2cnc3c(c2)C(=O)N([C@H](C)CO)C[C@@H](C)[C@H](CN(C)CC2CCCCC2)O3)cc1 | i | i | i | nt | nt | nt | nt
CCC(=O)N(C)C[C@H]1Oc2cc(C#CC3CCCCC3)ccc2S(=O)(=O)N([C@@H](C)CO)C[C@@H]1C | i | i | i | nt | nt | nt | nt
C[C@H](CO)N1C[C@H](C)[C@H](CN(C)Cc2cccc(F)c2)Oc2cc(-c3ccccc3)ccc2S1(=O)=O | nt | i | 120 | 108 | i | i | 104
Cc1ccc(-c2nc3c(c(SCC(=O)Nc4cccc(C(F)(F)F)c4)n2)COC(C)(C)C3)cc1 | i | nt | nt | nt | nt | nt | nt
N#C[C@@H]1[C@H](c2ccc(-c3cccc(F)c3)cc2)[C@H](CO)N1S(=O)(=O)c1cccc(F)c1 | nt | i | 102 | 107 | i | i | 54
COCC(=O)N1[C@H](C(=O)Nc2ccccc2)[C@@H](CO)[C@@H]2Cn3c(ccc(-c4ccc(F)cc4)c3=O)[C@@H]21 | nt | i | i | nt | nt | nt | nt
C[C@H]1CN([C@@H](C)CO)S(=O)(=O)c2ccc(C#CC3CC3)cc2O[C@@H]1CN(C)Cc1ccccc1F | i | i | 112 | 97 | 117 | i | 104
CN(C)C(=O)c1ccc(-c2ccc([C@@H]3[C@@H](CO)N4CCCCN(C(=O)C5CCC5)C[C@H]34)cc2)cc1 | nt | nt | i | nt | nt | nt | nt
N#C[C@H]1[C@@H](c2ccc(C#CC3CCCC3)cc2)[C@H](CO)N1C(=O)Cc1ccccn1 | nt | i | nt | nt | nt | nt | nt
COc1cc(C[C@@H]2CO[C@@H](c3ccc(O)c(OC)c3)[C@@H]2CO)ccc1O | i | nt | nt | nt | nt | nt | nt
Cc1nc(NCC2CCCO2)c2c3c(sc2n1)CCC3 (stereo unspecified) | i | nt | nt | nt | nt | nt | nt
Cc1nc2sc3c(c2c2nnc(SCC(=O)Nc4ccc(Br)cc4)n12)CCCC3 | i | nt | nt | nt | nt | nt | nt
Cc1cc(C)cc(NC(=O)c2ccc(NS(=O)(=O)c3cccc4cccnc34)cc2)c1 | i | nt | nt | nt | nt | nt | nt
Cc1ccccc1S(=O)(=O)N1CC[C@@H]2[C@H]1c1cc(-c3cccc(C#N)c3)ccc1N[C@@H]2CO | nt | i | i | nt | nt | nt | nt
CO[C@@H](CN(C)C(=O)Nc1ccc(F)cc1)[C@@H](C)CN(Cc1ccccc1Cl)[C@@H](C)CO | i | i | i | nt | nt | nt | nt
COC(OC)C1(C)NC(=O)c2ccccc2N1 (stereo unspecified) | i | nt | nt | nt | nt | nt | nt
CN(CC(=O)Nc1ccc(Oc2ccccc2)cc1)S(=O)(=O)c1ccc(F)cc1 | i | nt | nt | nt | nt | nt | nt
CC(C)CC#Cc1ccc2c(c1)O[C@H](CN(C)Cc1ccccc1F)[C@H](C)CN([C@H](C)CO)S2(=O)=O | i | i | ? | 98 | 113 | i | 105
O=C(Nc1ccccc1)c1ccc(NCc2cccnc2)c([N+](=O)[O-])c1 | i | nt | nt | nt | nt | nt | nt
COc1cccc(S(=O)(=O)Nc2ccc3c(c2)OC[C@H](C)N(Cc2ccccc2F)C[C@H](C)[C@@H](OC)CN(C)C3=O)c1 | nt | i | nt | nt | nt | nt | nt
